We go through seven compounds from PMC10718585 (RSC Medicinal Chemistry, 2023).

The subject of one experiment is U87 cells. Put plainly: PrestoBlue dose–response cell viability assay, 5 d. Type of experiment: cell-based, human. The settings on record: U87, 3-point screen.
The next experiment has as its system T98 cells. Briefly: PrestoBlue dose–response cell viability assay, 5 d. Type of experiment: cell-based, human. Conditions: T98 versus U87 and bEnd.3, 3-point screen.
The test system of experiment [1] is U87, T98 and bEnd.3 cells. Put plainly: PrestoBlue cell viability screen, cell line not given. Type of experiment: cell-based. Conditions: BEND3, 120 h. The method, boiled down: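 bEnd.3 cells, grown in DMEM with 10% FBS and 2 mM L-glutamine, seeded at 1 × 10^4 per well. After 48 h at 37 °C/5% CO2 the medium was replaced and 20× compound dilutions in DMEM added (3–30 μM 3-point or 0.03–30 μM semi-log 7-point). DMSO 0.1% v/v served as untreated control. After 5 d, PrestoBlue was added for 60–90 min (ex 540/em 590 nm). EC50 came from a four-parameter logistic fit, minimum constrained to zero, normalised to untreated cells.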

The next experiment concerns the target LCK (Homo sapiens, UniProt P06239). Briefly: Z′-LYTE kinase inhibition. Type of experiment: biochemical. Conditions: 3-point dose–response (0.1, 1, 10 μM), ATP Km app. The method, boiled down:
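Z′-LYTE FRET assay: a peptide substrate tagged with a FRET pair, with protease cleavage distinguishing phospho from non-phospho peptide, read ratiometrically. Wild-type kinase was tested at 0.1, 1 and 10 μM in duplicate, with 1% DMSO and ATP at apparent Km. 100% inhibition was set without ATP; 0% used a synthetically phosphorylated substrate peptide. IC50 came from the dose-response curve.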

pEC50, pIC50: −log10 of the molar value.

Sequence of LCK (P06239 whole entry): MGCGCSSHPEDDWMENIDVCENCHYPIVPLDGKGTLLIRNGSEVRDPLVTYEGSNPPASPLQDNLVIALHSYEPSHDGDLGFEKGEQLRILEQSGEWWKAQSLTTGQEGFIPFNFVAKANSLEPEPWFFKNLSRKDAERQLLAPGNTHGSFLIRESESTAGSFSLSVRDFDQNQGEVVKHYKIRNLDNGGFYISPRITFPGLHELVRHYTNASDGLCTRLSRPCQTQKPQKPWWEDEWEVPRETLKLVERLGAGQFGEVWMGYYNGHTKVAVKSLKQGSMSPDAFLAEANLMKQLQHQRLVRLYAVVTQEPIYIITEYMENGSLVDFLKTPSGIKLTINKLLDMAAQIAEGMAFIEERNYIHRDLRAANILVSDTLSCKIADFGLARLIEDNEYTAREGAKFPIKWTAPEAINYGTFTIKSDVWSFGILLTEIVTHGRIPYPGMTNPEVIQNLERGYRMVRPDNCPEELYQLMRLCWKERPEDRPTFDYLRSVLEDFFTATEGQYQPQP

`Cn1nnc2c(C(N)=O)ncn2c1=O` [TMZ, temozolomide]: the antiproliferative activity entry in the experiment on U87 cells is on record as “some level of antiproliferative activity”.

On to `CNc1ncc2c(C#CCN3CCCCCC3)nn(CC3CCCC3)c2n1` [B21], for which, in the experiment on T98 cells, the antiproliferative selectivity profile entry is recorded as “selective antiproliferative profile against the T98 cell line”.

Regarding `CC1CCN(CC#Cc2nn(CC3CCCC3)c3ncnc(N)c23)CC1` [A3], the pEC50 in experiment [1] was more than 4.52.

For the compound `CNc1ncc2c(C#CCN3CCC(NC(C)=O)CC3)nn(CC3CCCC3)c2n1` [B16], the antiproliferative selectivity profile entry in the experiment on T98 cells is recorded as “selective antiproliferative profile against the T98 cell line”.

For `CCOC(=O)C1CCN(CC#Cc2nn(CC3CCCC3)c3nc(NC)ncc23)CC1` [B22], in the experiment with T98 cells, the antiproliferative selectivity profile entry is reported as “selective antiproliferative profile against the T98 cell line”.

At LCK, `CN(C)C1CCN(CC#Cc2nn(C3CCCC3)c3nc(NCc4ccccc4)ncc23)C1` (stereo not shown) [B58, N-Benzyl-1-cyclopentyl-3-(3-(3-(dimethylamino)pyrrolidine-1-yl)prop-1-yn-1-yl)-1H-pyrazolo[3,4-d]pyrimidin-6-amine] showed a pIC50 of 5.64.

With `CCOC(=O)N1CCN(CC#Cc2nn(CC3CCCC3)c3nc(NC)ncc23)CC1` [B23], the antiproliferative selectivity profile entry in the experiment on T98 cells is listed as “selective antiproliferative profile against the T98 cell line”.

Usually pEC50 stands for −log10 of the EC50, conventionally taken in molar units. Low readings indicate a large EC50, high ones a small EC50. By pIC50 is commonly meant the negative decadic logarithm of the IC50, by convention in mol/L. Read a high pIC50 as a small IC50.
